Experimental data: ChEMBL document CHEMBL1147105, “In vitro and in vivo activities of PD 0305970 and PD 0326448, new bacterial gyrase/topoisomerase inhibitors with potent antibacterial activities versus multidrug-resistant gram-positive and fastidious organism groups” (2007)
≈ marks a conversion by molar mass, not a printed value. Calls of active or inactive are those of the source.

What was measured:
[1] = test system: Streptococcus pneumoniae; assay: Bactericidal activity against Streptococcus pneumoniae SV1 at 0.008 ug/ml by time-kill study; type: functional, organism-based
Procedure, shortened: (§1)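 Time-kill in 10 ml of cation-adjusted Mueller-Hinton broth with 3% lysed horse blood, without agitation. Multiples of MIC tested. Samples taken at 0, 2, 4, 6 and 24 h and plated on tryptic soy agar with 5% sheep blood after ≥250-fold dilution, detection limit 10 CFU/ml. Counts read after 24 h at 35°C. Bactericidal defined as a ≥3 log10 drop from the starting inoculum within 24 h.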

[2] = test system: Streptococcus pneumoniae; assay: Bactericidal activity against Streptococcus pneumoniae SV1 at 2 ug/ml by time-kill study; type: functional, organism-based; procedure, shortened: as §1
[3] = test system: Escherichia coli; assay: Antibacterial efficacy against Escherichia coli Vogel infected orally dosed CD1 mouse model; type: functional
Procedure, shortened: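 Female CD1 mice, 6–8 weeks old (18–22 g), challenged intraperitoneally (0.5 ml) with ≥100 median lethal doses suspended in 20% hog gastric mucin. Single oral gavage dose at the time of challenge, in 0.5% methylcellulose. Untreated controls of 10 mice per group. PD50 (mg/kg), the dose protecting 50% of mice from lethal infection, calculated by probit analysis.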

[4] = test system: Streptococcus pneumoniae; assay: Antibacterial activity against Streptococcus pneumoniae 1-970-2 with gyrB Asp435Glu, Glu475Ala and parE Pro475Ser mutation; type: functional
[5] = test system: Streptococcus pyogenes; assay: Bactericidal activity against Streptococcus pyogenes C203 at 2 ug/ml by time-kill study; type: functional, organism-based; procedure, shortened: as §1
[6] = test system: Streptococcus pneumoniae; assay: Antibacterial activity against Streptococcus pneumoniae SVI infected once daily orally dosed CD1 mouse; type: functional; conditions: po; for ED50: read-out: PD50
Procedure, shortened: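 Pneumonia model in CD1 mice (n = 8), anaesthetised with ketamine i.p. Intranasal instillation of 50 μl of broth culture (10^8–10^9 CFU/ml, OD600 0.70), confirmed by plate counts. Oral therapy began 24 h post-challenge. Dosing was either once daily for 1 day or twice daily for 3 days. The result was given as the PD50 (mg/kg).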

[7] = test system: Streptococcus pyogenes; assay: Bactericidal activity against Streptococcus pyogenes C203 at 0.008 ug/ml by time-kill study; type: functional, organism-based; procedure, shortened: as §1
[8] = test system: Streptococcus pneumoniae; assay: Antibacterial activity against Streptococcus pneumoniae 1-970-1 with gyrB Asp435Glu mutation; type: functional
[9] = test system: Streptococcus pneumoniae; assay: Antibacterial activity against Streptococcus pneumoniae 7785; type: functional
[10] = test system: Staphylococcus aureus; assay: Antibacterial efficacy against ciprofloxacin and methicillin-resistant Staphylococcus aureus SA2017 infected orally dosed CD1 mouse model; type: functional
Procedure, shortened: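 Sepsis model in female CD1 mice (6–8 weeks, 18–22 g). Lethal i.p. challenge (0.5 ml) at ≥100 median lethal doses. Streptococci were given in Todd-Hewitt broth; other organisms were given with 20% hog gastric mucin. A single oral gavage dose (0.5 ml, in 0.5% methylcellulose) was given at the time of challenge. The PD50 (mg/kg) was calculated by probit analysis.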

SMILES | Activity [1] | Activity [2] | MIC [3] [µg/mL] | ED50 ([3]; read-out: PD50) [mg/kg] | MIC [4] [µg/mL] | Activity [5] | MIC [6] [µg/mL] | ED50 [6] [mg/kg] | Activity [7] | MIC [8] [µg/mL] | MIC [9] [µg/mL] | MIC [10] [µg/mL] | ED50 ([10]; read-out: PD50) [mg/kg]
Cc1c(N2CC[C@@H]([C@H](C)N)C2)c(F)cc2c(=O)n(N)c(=O)n(C3CC3)c12 | Active | Active | 1 (≈ 2.77 µM) | 82 | 0.125 (≈ 0.346 µM) | Active | 0.008 (≈ 0.0221 µM) | 3.2 | Active | 0.06 (≈ 0.166 µM) | 0.03 (≈ 0.083 µM) | 0.25 (≈ 0.692 µM) | 23
C[C@H]1COc2c(N3CCN(C)CC3)c(F)cc3c(=O)c(C(=O)O)cn1c23.C[C@H]1COc2c(N3CCN(C)CC3)c(F)cc3c(=O)c(C(=O)O)cn1c23.O [LEVOFLOXACIN] |  |  |  |  |  |  |  | 69 |  |  |  | 8 | 
